The values below come from PubChem BioAssay.

Activity calls are given as the source filed them.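 Rule for the calls, unless noted: active = GFP response above 150% of the DMSO level; inconclusive = fewer than 70 events counted for a yeast strain; inactive = the rest.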

Assay [1] can be described thus: hit retest on RPL19A-GFP reporter strain – cell-based, S. cerevisiae, flow cytometry, cherry picks, mother/daughter gates, confirmation (AID 2270;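 active = GFP response below 50% of the DMSO control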). Conditions: 3 h, at 10 µM, stronger effect = lower value, 100 = same GFP as DMSO wells. A general note: In flow cytometry, cells or beads pass a laser one at a time.
Assay [2] is described as follows: yeast TOR pathway reporter LAP4-GFP change – cell-based, cherry picks, flow cytometry, mother/daughter gates, confirmation (AID 2271;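 active = GFP response above 150% of the DMSO control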;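 note: ratio of sample to DMSO plate mean so 100% equals DMSO level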). Conditions: S. cerevisiae LAP4-GFP strain, 3 h, at 10 µM, stronger effect = higher value, 100 means same as DMSO control. Summed up:
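Material: Alexa 633-stained baker's yeast GFP-fusion strain; Compound dosing: single test-compound dose, 10 µM final; Incubation: 30 °C, 3 h compound incubation, rotating; Detection: HT flow cytometry, GFP fluorescence channel; Control set: positive rapamycin (400 ng/mL), negative DMSO.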

Assay [3] can be described thus: TOR pathway reporter MEP2-GFP, retest of hits – S. cerevisiae, flow cytometry GFP, cherry picks, confirmation (AID 2272;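 active = GFP response above 150% of the DMSO control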;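 note: ratio of well signal to plate DMSO mean so 100% equals DMSO level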). Conditions: S. cerevisiae MEP2-GFP strain, 3 h, at 10 µM, stronger effect = higher value.
Assay [4] can be described thus: yeast AGP1-GFP fluorescence change, single-dose – cell-based, flow cytometry, S. cerevisiae, cherry picks, confirmation (AID 2273).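 Note: median GFP channel fluorescence over the whole cell population gate.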 Conditions: S. cerevisiae AGP1-GFP strain, 3 h, at 10 µM.
The nature of assay [5]: TOR pathway CIT2 reporter hit retest – S. cerevisiae, GFP fusion, cherry picks, mother/daughter gates, confirmation (AID 2274). Conditions: S. cerevisiae CIT2-GFP strain, flow cytometry, 3 h, at 10 µM, stronger effect = higher value.
The mark [6] stands for this setting: measured here: daughter cell gate.
[7] abbreviates: measured here: mother cell gate.
Setting [8] is: measured here: daughter cell gate response.
The mark [9] stands for this setting: measured here: mother cell gate response.

For the compound `CC1(C(=O)OCc2cc(=O)n3cc(Br)ccc3n2)CC1(Cl)Cl` (configuration not stated), the GFP response vs DMSO is 92.5% (inactive) in assay [1], 89.9% in assay [1] (setting [6]), 93.8% in assay [1] (setting [7]) and 94.4% (inactive) in assay [3]. For the same compound, the GFP response relative to DMSO in assay [2] was 133% (inactive); in assay [2] (setting [8]), 123%; in assay [2] (setting [9]) it was 139%. Besides, the GFP response, % of DMSO in assay [4] is 103% (inactive); in assay [5] it was 88.5% (inactive); in assay [5] (setting [6]) it was 87.3%; in assay [5] (setting [7]), 88.8%.

In the case of `O=C(COC(=O)c1ccc(NS(=O)(=O)c2cccs2)cc1O)Nc1nc2ccccc2s1`, the GFP response vs DMSO in assay [1] was 101% (inactive); in assay [1] (setting [6]), 100%; in assay [1] (setting [7]) it was 101%; in assay [3], 102% (inactive). For the same compound, the GFP response relative to DMSO was 91.4% (inactive) in assay [2], 92.5% in assay [2] (setting [8]) and 93.1% in assay [2] (setting [9]). For the same compound, the GFP response, % of DMSO in assay [4] is 98.5% (inactive); in assay [5], 102% (inactive); in assay [5] (setting [6]), 98.1%; in assay [5] (setting [7]), 104%.

Consider `O=C(OCC(=O)N1CCN(C(=O)c2ccco2)CC1)c1cc(-c2ccc(F)cc2)nc2ccccc12`, for which the GFP response vs DMSO is 78.9% (inactive) in assay [1], 74.3% in assay [1] (setting [6]), 74.5% in assay [1] (setting [7]) and 125% (inactive) in assay [3]. In addition, the GFP response relative to DMSO is 133% (inactive) in assay [2], 107% in assay [2] (setting [8]) and 138% in assay [2] (setting [9]). Also, the GFP response, % of DMSO in assay [4] was 138% (inactive); in assay [5], 135% (inactive); in assay [5] (setting [6]), 114%; in assay [5] (setting [7]), 136%.

In the case of `COC(=O)c1ccc(CS(=O)(=O)c2ccc(F)cc2)o1`, the GFP response vs DMSO in assay [1] is 97.8% (inactive); in assay [1] (setting [6]), 98.1%; in assay [1] (setting [7]), 95.9%; in assay [3], 103% (inactive). Moreover, the GFP response relative to DMSO is 98.9% (inactive) in assay [2], 99% in assay [2] (setting [8]) and 98.4% in assay [2] (setting [9]). The GFP response, % of DMSO in assay [4] was 102% (inactive); in assay [5], 100% (inactive); in assay [5] (setting [6]), 99.3%; in assay [5] (setting [7]) it was 98.2%.

In the case of `COc1ccc(NC(=O)CCc2nc(-c3ccccc3F)no2)cc1`, the GFP response vs DMSO in assay [1] is 95.6% (inactive); in assay [1] (setting [6]), 95.9%; in assay [1] (setting [7]) it was 93.1%; in assay [3] it was 101% (inactive). The GFP response relative to DMSO is 106% (inactive) in assay [2], 101% in assay [2] (setting [8]) and 106% in assay [2] (setting [9]). Also, the GFP response, % of DMSO in assay [4] is 97.7% (inactive); in assay [5], 97.2% (inactive); in assay [5] (setting [6]) it was 95.8%; in assay [5] (setting [7]), 94.9%.

Take `COc1ccc(NC(=O)/C(Cl)=C(/Cl)S(=O)Cc2ccccc2)cn1` (configuration not stated): the GFP response vs DMSO is 104% (inactive) in assay [1], 114% in assay [1] (setting [6]), 95.5% in assay [1] (setting [7]) and 118% (inactive) in assay [3]. The results for the GFP response relative to DMSO in assay [2], in assay [2] (setting [8]) and in assay [2] (setting [9]) were 262% (active), 227% and 243%, respectively. In addition, the GFP response, % of DMSO was 103% (inactive) in assay [4], 114% (inactive) in assay [5], 134% in assay [5] (setting [6]) and 99.1% in assay [5] (setting [7]).

On to `O=C(NN1C(=O)/C(=C\c2ccc(O)c([N+](=O)[O-])c2)SC1=S)c1ccccc1Cl`, for which the GFP response vs DMSO in assay [1] is 97.4% (inactive); in assay [1] (setting [6]), 95.9%; in assay [1] (setting [7]) it was 95.8%; in assay [3] it was 123% (inactive). Further, the figures for the GFP response relative to DMSO in assay [2], in assay [2] (setting [8]) and in assay [2] (setting [9]) were 126% (inactive), 106% and 129%, respectively. Also, the GFP response, % of DMSO in assay [4] is 69.8% (inactive); in assay [5], 107% (inactive); in assay [5] (setting [6]), 99.1%; in assay [5] (setting [7]) it was 106%.

Take `Cc1ccn2c(NC3CCCCC3)c(C(C)C)nc2c1`: the GFP response vs DMSO in assay [1] was 99.4% (inactive); in assay [1] (setting [6]), 99.4%; in assay [1] (setting [7]), 99.2%; in assay [3] it was 100% (inactive). For the same compound, the GFP response relative to DMSO in assay [2] was 101% (inactive); in assay [2] (setting [8]), 101%; in assay [2] (setting [9]), 100%. For the same compound, the GFP response, % of DMSO in assay [4] was 100% (inactive); in assay [5], 101% (inactive); in assay [5] (setting [6]), 103%; in assay [5] (setting [7]), 101%.

For `O=C(Nc1ccc(Cl)cc1Cl)c1cccc(N2C(=O)C=CC2=O)c1`, the GFP response vs DMSO was 76.5% (inactive) in assay [1], 70.3% in assay [1] (setting [6]), 65.5% in assay [1] (setting [7]) and 111% (inactive) in assay [3]. Also, the GFP response relative to DMSO in assay [2] is 204% (active); in assay [2] (setting [8]) it was 123%; in assay [2] (setting [9]) it was 179%. The GFP response, % of DMSO in assay [4] is 99.1% (inactive); in assay [5] it was 96.9% (inactive); in assay [5] (setting [6]) it was 105%; in assay [5] (setting [7]), 80.7%.

Turning to `O=C(Nc1cccc(O)c1)c1ccccc1`, the GFP response vs DMSO was 94.6% (inactive) in assay [1], 96.1% in assay [1] (setting [6]), 96.4% in assay [1] (setting [7]) and 98.3% (inactive) in assay [3]. The GFP response relative to DMSO is 95.4% (inactive) in assay [2], 97.6% in assay [2] (setting [8]) and 95.1% in assay [2] (setting [9]). Further, the GFP response, % of DMSO was 101% (inactive) in assay [4], 98.3% (inactive) in assay [5], 101% in assay [5] (setting [6]) and 97.3% in assay [5] (setting [7]).

Consider `COc1ccccc1OCC(=O)Sc1ccc(C)cc1`, for which the GFP response vs DMSO in assay [1] is 95.3% (inactive); in assay [1] (setting [6]) it was 96.7%; in assay [1] (setting [7]), 92.3%; in assay [3] it was 120% (inactive). Moreover, the GFP response relative to DMSO in assay [2] is 113% (inactive); in assay [2] (setting [8]) it was 110%; in assay [2] (setting [9]), 113%. In addition, the GFP response, % of DMSO was 99.3% (inactive) in assay [4], 97.2% (inactive) in assay [5], 99.3% in assay [5] (setting [6]) and 93.8% in assay [5] (setting [7]).

Turning to `COC(=O)Nc1c(-c2ccccc2)nc2ccc(C)cn12`, the GFP response vs DMSO in assay [1] is 101% (inactive); in assay [1] (setting [6]), 98.7%; in assay [1] (setting [7]), 102%; in assay [3], 102% (inactive). The results for the GFP response relative to DMSO in assay [2], in assay [2] (setting [8]) and in assay [2] (setting [9]) were 96.2% (inactive), 97.2% and 98.3%, respectively. For the same compound, the GFP response, % of DMSO is 103% (inactive) in assay [4], 104% (inactive) in assay [5], 101% in assay [5] (setting [6]) and 107% in assay [5] (setting [7]).

Regarding `Cc1cccn2c(=O)c(/C=C(\C#N)C(=O)NCc3ccco3)c(N3CCOCC3)nc12`, the GFP response vs DMSO in assay [1] is 100% (inactive); in assay [1] (setting [6]), 101%; in assay [1] (setting [7]) it was 99.6%; in assay [3], 99% (inactive). Also, the GFP response relative to DMSO is 97% (inactive) in assay [2], 97.5% in assay [2] (setting [8]) and 96.2% in assay [2] (setting [9]). The GFP response, % of DMSO was 98% (inactive) in assay [4], 100% (inactive) in assay [5], 103% in assay [5] (setting [6]) and 98.1% in assay [5] (setting [7]).

Take `Cc1ccc(S(=O)(=O)/N=C(\Sc2ccccc2)c2ccccc2)cc1`: the GFP response vs DMSO was 99.5% (inactive) in assay [1], 98.3% in assay [1] (setting [6]), 98.6% in assay [1] (setting [7]) and 106% (inactive) in assay [3]. Further, the GFP response relative to DMSO is 151% (active) in assay [2], 134% in assay [2] (setting [8]) and 148% in assay [2] (setting [9]). In addition, the GFP response, % of DMSO in assay [4] is 97.3% (inactive); in assay [5], 92.1% (inactive); in assay [5] (setting [6]) it was 92.7%; in assay [5] (setting [7]), 87.5%.

As for `CCOC(=O)CNc1c(-c2ccc(O)cc2)nc2ccc(Cl)cn12`, the GFP response vs DMSO in assay [1] was 101% (inactive); in assay [1] (setting [6]), 99.8%; in assay [1] (setting [7]) it was 101%; in assay [3] it was 102% (inactive). Besides, the GFP response relative to DMSO in assay [2] was 96.5% (inactive); in assay [2] (setting [8]), 95%; in assay [2] (setting [9]), 97.5%. Further, the GFP response, % of DMSO was 95.4% (inactive) in assay [4], 96.4% (inactive) in assay [5], 96.4% in assay [5] (setting [6]) and 95.6% in assay [5] (setting [7]).

Consider `COCCNC(=O)c1ccc(Cl)c(Cl)c1`, for which the GFP response vs DMSO is 97.2% (inactive) in assay [1], 95.6% in assay [1] (setting [6]), 95.3% in assay [1] (setting [7]) and 100% (inactive) in assay [3]. Also, the results for the GFP response relative to DMSO in assay [2], in assay [2] (setting [8]) and in assay [2] (setting [9]) were 102% (inactive), 101% and 96.1%, respectively. The GFP response, % of DMSO in assay [4] was 100% (inactive); in assay [5], 105% (inactive); in assay [5] (setting [6]), 103%; in assay [5] (setting [7]), 93.8%.

For the compound `C/C(=N\NC(=O)c1cccc(Br)c1)c1ccccn1`, the GFP response vs DMSO in assay [1] was 108% (inactive); in assay [1] (setting [6]), 97.6%; in assay [1] (setting [7]) it was 102%; in assay [3], 122% (inactive). The values for the GFP response relative to DMSO in assay [2], in assay [2] (setting [8]) and in assay [2] (setting [9]) were 163% (active), 149% and 166%, respectively. The GFP response, % of DMSO in assay [4] was 97.3% (inactive); in assay [5], 108% (inactive); in assay [5] (setting [6]) it was 101%; in assay [5] (setting [7]), 101%.
